In the library only some 2.2% were active in any assay of this set; here they are far more common.
RanGTP-Impb inh = inhibitors of RanGTP-importin-beta interaction, primary screen, biochemical, FRET, CFP-Ran, YFP-importin-beta, homogeneous | cell-free CFP-Ran/YFP-importin-beta FRET ratio | actives 1.1% (n = 300,000) | inhibition, % (test concentration not listed) | AID 2216;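 active means more than half of the replicate wells show a fall in the fluorescence ratio signal beyond about 16%, limit read from the data, passing the limit was not always enough; inconclusive means exactly half of the replicate wells pass the set limit; inactive means fewer than half of replicates pass the limit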
Tb hexokinase = blocks Trypanosoma brucei hexokinase 1 activity; inhibition, % at 10 µM; recombinant TbHK1, G6PDH-coupled NADH A340; actives 0.11% (n = 220,000); AID 1430;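 active means inhibition of 50% or more in the single-dose primary screen; inactive means inhibition below 50%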
14-3-3 Bad PPI = disrupts binding of bovine 14-3-3 zeta to phospho-Bad peptide | actives 0.71% (n = 220,000) | P63103 | TR-FRET 14-3-3zeta/Dy647-pBad peptide displacement, 1 h | inhibition, % at 21.7 µM;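 active means inhibition above about 70%, limit read from the data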
Runt-SMMHC FRET = Runt domain-CBFb-SMMHC interaction inhibition | Q01196+Q13951 | Cerulean-Runt/Venus-CBFb-SMMHC FRET ratio 530/480, 1 h | inhibition, % at 20 µM | actives 0.74% (n = 220,000);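 active means mean inhibition across duplicate retests at 20 µM reaching about 50%, limit read from the data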;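 further: inhibitors lower the FRET ratio by blocking Runt binding to CBFb-SMMHC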
Hck-Nef inh = human Hck-Nef kinase inhibition; inhibition, % at 20 µM; Recombinant Hck-YEEI plus Nef, Z-Lyte FRET kinase assay; actives 0.68% (n = 220,000);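 active means Hck-Nef kinase inhibition above about 50%, limit read from the data; inactive means inhibition below that limit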
Target sequence (P08631 whole entry, looked up): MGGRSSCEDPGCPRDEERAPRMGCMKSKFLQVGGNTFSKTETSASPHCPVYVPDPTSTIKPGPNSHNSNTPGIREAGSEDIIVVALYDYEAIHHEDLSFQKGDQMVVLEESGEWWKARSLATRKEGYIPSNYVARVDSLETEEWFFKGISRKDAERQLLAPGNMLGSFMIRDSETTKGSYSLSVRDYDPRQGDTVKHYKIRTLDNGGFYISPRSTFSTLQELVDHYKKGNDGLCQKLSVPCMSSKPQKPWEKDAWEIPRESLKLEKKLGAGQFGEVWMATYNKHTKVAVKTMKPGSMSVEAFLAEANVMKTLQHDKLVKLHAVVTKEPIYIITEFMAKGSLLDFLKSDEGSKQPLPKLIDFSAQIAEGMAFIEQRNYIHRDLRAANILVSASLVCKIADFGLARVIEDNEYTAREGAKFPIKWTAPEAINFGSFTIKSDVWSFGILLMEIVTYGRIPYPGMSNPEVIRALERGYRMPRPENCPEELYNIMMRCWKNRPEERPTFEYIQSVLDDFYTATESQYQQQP
Runt-CBFb FRET = inhibitors of human RUNX1 Runt domain binding to CBFb. Q01196+Q13951. AID 1496. Cerulean-Runt/Venus-CBFb FRET ratio 530/480, 1 h. inhibition, % at 20 µM. actives 0.46% (n = 220,000);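 active means inhibition over about 50% at 20 µM in the single-dose screen, limit read from the data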
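test system = Cerulean-tagged RUNX1 Runt domain (FRET donor) fusion protein | reagent = Venus-CBFb binding partner, 100 nM | incubation = protein complex preformed 1 h, compound exposure 1 h, room temperature, dark | detection = FRET fluorescence | read-out basis = loss of energy transfer signal | controls = 5 µM unlabeled CBFb as full-inhibition high control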
Hck-Nef confirm = Hck-Nef kinase inhibition, confirmation. shares compounds with Hck-Nef inh. Recombinant Hck-YEEI:Nef, Z-Lyte FRET kinase assay. calls only at 10 µM. actives 28% (n = 1,300). AID 463188;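 active means average inhibition of at least 50%, with Z-scores no higher than 3 in both the phospho-tyrosine peptide and fluorescence counterscreens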
Each line names hits and unclear results; the compound was inactive in the other large screens (follow-up assays come after a bar, where shown).

COc1ccc(N=C2NC(=O)/C(=C\c3ccco3)S2)cc1	Hck-Nef inh 61 | Hck-Nef confirm inactive
O=C(NCc1ccccc1)c1onc(CSc2ccccc2)c1C(=O)NCC1CC1	none
CC1=NNC(=O)/C1=C\c1cn(-c2ccccc2)nc1-c1cccs1	Hck-Nef inh 99 | Hck-Nef confirm active
COc1cccc(C(=O)N2CCN(Cc3cccc(F)c3)CC2)c1	none
CCCC1COC(Cn2cncn2)(c2ccc(C)cc2)O1 (stereo not given)	14-3-3 Bad PPI 88.0
CCCCCCCNC(=O)C1(CC2CC(c3ccc(Cl)cc3)=NO2)CCN(C(=O)OC(C)(C)C)CC1 (stereo not given)	none (no result: Tb hexokinase, 14-3-3 Bad PPI, Runt-SMMHC FRET, Hck-Nef inh, Runt-CBFb FRET)
Cc1nc([N+](=O)[O-])c(Sc2nc3ccc([N+](=O)[O-])cc3[nH]2)n1Cc1ccccc1	Runt-CBFb FRET 115
CCOC(=O)c1cc(-c2ccccc2)sc1NC(=O)COC(=O)c1cccc(S(N)(=O)=O)c1	14-3-3 Bad PPI 73, Hck-Nef inh 58 | Hck-Nef confirm active
COC(=O)c1cc(S(=O)(=O)N2CCN(c3ccc(F)cc3)CC2)c[nH]1	none (no result: Tb hexokinase, 14-3-3 Bad PPI, Runt-SMMHC FRET, Hck-Nef inh, Runt-CBFb FRET)
N#Cc1ccc(NC(=O)Nc2ccc(Cl)cc2)cc1	none
CN(C)S(=O)(=O)c1cccc(NC(=S)N/N=C/c2ccc(O)c(O)c2O)c1	Hck-Nef inh 91 | Hck-Nef confirm active
COc1ccc(/C=c2\s/c(=C\C(=O)C(C)(C)C)[nH]c2=O)cc1O	RanGTP-Impb inh inconclusive, Hck-Nef inh 70.9 | Hck-Nef confirm active
O=C(NNC(=O)c1ccccc1C(=O)O)c1ccc(S(=O)(=O)N2CCCCC2)cc1	none (no result: Tb hexokinase, 14-3-3 Bad PPI, Runt-SMMHC FRET, Hck-Nef inh, Runt-CBFb FRET)
CCN1CCCc2cc(CN(CCN3CCOCC3)C(=S)Nc3ccccc3C)ccc21	Hck-Nef inh 56.9 | Hck-Nef confirm inactive
Cc1ccccc1-n1c(=O)c2ccccc2n2cnnc12	none
COc1ccc(C2CC(c3cccs3)=NN2c2ccc(C=O)cc2)cc1 (stereo not given)	Runt-SMMHC FRET 73, Hck-Nef inh 54 | Hck-Nef confirm inactive
CC1CCN(C(=O)c2cc(Cl)ccc2NC(=O)c2ccco2)CC1	none (no result: Tb hexokinase, 14-3-3 Bad PPI, Runt-SMMHC FRET, Hck-Nef inh, Runt-CBFb FRET)
CCOC(=O)Cc1csc(NC(=O)COc2ccc(C)c(C)c2)n1	Hck-Nef inh 52.5 (no result: Runt-SMMHC FRET, Runt-CBFb FRET) | Hck-Nef confirm inactive
O=c1oc2cc(O)ccc2c2c1CCCC2	Runt-SMMHC FRET 108
COc1ccc(C2C3=C(CC(C)(C)CC3=O)Nc3c2c(=O)[nH]c(=O)n3Cc2ccccc2)cc1OC (stereo not given)	RanGTP-Impb inh 88, Runt-SMMHC FRET 79, Runt-CBFb FRET 56
Oc1ccc(C2=NN(c3ccccc3)C(c3ccc(F)cc3)C2)cc1 (stereo not given)	none (no result: Tb hexokinase, 14-3-3 Bad PPI, Runt-SMMHC FRET, Hck-Nef inh, Runt-CBFb FRET)
Cc1nn(C(=O)c2cc([N+](=O)[O-])ccc2Cl)c(C)c1Br	none (no result: Tb hexokinase, 14-3-3 Bad PPI, Runt-SMMHC FRET, Hck-Nef inh, Runt-CBFb FRET)
Cc1ccc(C(C)c2c(C)c([N+](=O)[O-])cc(C)c2[N+](=O)[O-])cn1 (stereo not given)	none (no result: Tb hexokinase, 14-3-3 Bad PPI, Runt-SMMHC FRET, Hck-Nef inh, Runt-CBFb FRET)
COc1ccccc1C(=O)COC(=O)CCNS(=O)(=O)c1ccc(C)c(C)c1	none (no result: Tb hexokinase, 14-3-3 Bad PPI, Runt-SMMHC FRET, Hck-Nef inh, Runt-CBFb FRET)
O=C(Nc1ccc([N+](=O)[O-])cc1)c1cc(-c2ccccn2)nc2c(Cl)cccc12	14-3-3 Bad PPI 71
COc1cc(/C=C/C(=O)OCC(=O)Nc2sc3c(c2C#N)CCC(C)C3)ccc1OCC#N (stereo not given)	Hck-Nef inh 50.9 | Hck-Nef confirm inactive
CC(=O)Nc1sc(N/N=C\c2ccc(O)cc2)nc1-c1cccs1	Hck-Nef inh 60 | Hck-Nef confirm inactive
O=C(CSc1ncnc2c1oc1ccccc12)Nc1nccs1	Hck-Nef inh 79 | Hck-Nef confirm inactive
O=C(O)COc1ccccc1/C=N/Nc1ccc(S(=O)(=O)Nc2ccc(Cl)cc2)cc1[N+](=O)[O-]	Hck-Nef inh 104 | Hck-Nef confirm inactive
Cc1cc(C)nc(SC(C(=O)O)c2ccccc2)n1 (stereo not given)	none
Cc1ccc2oc(-c3ccc(NC(=O)c4ccc5c(c4)OCO5)cc3)nc2c1	Runt-CBFb FRET 67
O=C(NNC(=S)NC(=O)c1ccccc1[N+](=O)[O-])c1ccccc1[N+](=O)[O-]	none

Bioassay records (PubChem)
